Measured values: ChEMBL document CHEMBL1153308 (Bioorg Med Chem Lett, 2009)

Assays:
[1] = Inhibition of HCV RNA dependent RNA polymerase; parameters: species or system Hepacivirus hominis
[2] = molecular target: T1, Replicase polyprotein 1ab (Severe acute respiratory syndrome-related coronavirus, UniProt P0C6X7); assay: Inhibition of ATPase activity of SCV helicase assessed as phosphate release by colorimetric assay
Summary of the method: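 Purified SCV NTPase/helicase (400 nM in 50 mM Tris/HCl pH 6.6) preincubated with compounds for 5 min at rt. Stopped with malachite green/molybdate reagent in 1 M HCl. A620 read after 5 min, with phosphate from a standard curve.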

[3] = molecular target: T1, Replicase polyprotein 1ab; assay: Inhibition of SCV helicase assessed as duplex-DNA unwinding by FRET based assay
Summary of the method: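 Substrate was 25-bp dsDNA with a 20-dT 5′-overhang. SCV helicase (150 nM in 20 mM HEPES pH 7.4) preincubated with compounds for 5 min at rt. Started with 5X reaction solution (5 mM MgCl2, 45 mM ATP, 25 mM DTT, 100 nM dsDNA substrate as 5X concentrations), then 2 min at 37 °C. Stopped with EDTA plus unmodified trap oligomer, with FRET read-out.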

| Structure (SMILES) | IC50 [1] [µM] | IC50 [2] [µM] | IC50 [3] [µM] |
| --- | --- | --- | --- |
| O=C(O)/C(O)=C/C(=O)c1cccc(OCc2ccccc2)c1 | 0.96 | > 50 | > 50 |
| O=C(O)/C(O)=C/C(=O)c1cccc(OCc2ccc(Cl)cc2)c1 | 0.96 | 24.4 | 13.6 |
| O=C(O)/C(O)=C/C(=O)c1cccc(NCc2ccc(Cl)cc2)c1 | 0.96 | > 50 | 11 |
| O=C(O)/C(O)=C/C(=O)c1ccc(OCc2ccccc2)cc1 | 0.96 | 41.3 | 39.9 |
| O=C(O)/C(O)=C/C(=O)c1cccc(NCc2ccccc2)c1 | 0.96 | > 50 | 5.4 |
| O=C(O)/C(O)=C/C(=O)c1ccc(OCc2ccc(Cl)cc2)cc1 | 0.96 | > 50 | > 50 |
| O=C(O)/C(O)=C/C(=O)c1ccccc1OCc1ccc(Cl)cc1 | 0.96 | > 50 | 28.7 |
| O=C(O)/C(O)=C/C(=O)c1ccccc1OCc1ccccc1 | 0.96 | > 50 | > 50 |
